Experimental data reported in publication PMC2900318 (Bioorganic & medicinal chemistry letters, 2009).
≈ marks a conversion by molar mass, not a printed value.

Key:
human sEH [1] = target: T1, human sEH (Homo sapiens, UniProt P34913); assay: Inhibition of human sEH, kinetic fluorescent assay; assay type: biochemical; settings: for Fold better inhibitory activity against sEH: salicylic acids vs benzoic acids 14 and 15, respectively
T1 sequence (P34913 1-555): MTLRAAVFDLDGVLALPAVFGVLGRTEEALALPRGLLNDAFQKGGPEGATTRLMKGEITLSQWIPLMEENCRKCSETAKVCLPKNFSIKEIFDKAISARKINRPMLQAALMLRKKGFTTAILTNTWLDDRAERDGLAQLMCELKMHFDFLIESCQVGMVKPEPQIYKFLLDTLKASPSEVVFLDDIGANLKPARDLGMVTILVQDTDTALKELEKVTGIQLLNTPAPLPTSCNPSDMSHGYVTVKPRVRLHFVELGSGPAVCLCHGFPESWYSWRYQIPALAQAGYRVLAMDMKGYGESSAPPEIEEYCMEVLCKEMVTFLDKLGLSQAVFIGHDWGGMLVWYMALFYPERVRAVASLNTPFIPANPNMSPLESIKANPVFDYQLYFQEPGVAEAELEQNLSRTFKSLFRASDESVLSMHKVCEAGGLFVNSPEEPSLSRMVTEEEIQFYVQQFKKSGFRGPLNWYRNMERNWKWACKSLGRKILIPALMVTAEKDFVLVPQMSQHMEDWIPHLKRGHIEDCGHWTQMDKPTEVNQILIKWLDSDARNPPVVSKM

[2] = In vitro stability with human liver S9 incubation with or without NADPH; assay type: in vitro ADME; settings: for Parent compound remaining after the reaction / Level of the corresponding acid metabolite: human hepatic S9, 60 min; for Parent compound remaining after the reaction: with or without NADPH; for Level of the corresponding acid metabolite: metabolites 15 and 27, respectively
[3] = Octanol/buffer partition, experimental logP; assay type: physicochemical; settings: for Concentration in buffer: 0.1 M sodium phosphate buffer (pH 7.4) vs buffer saturated 1-octanol; for Concentration in octanol: buffer saturated 1-octanol vs 0.1 M sodium phosphate buffer (pH 7.4)
[4] = Blood levels after oral administration to dog; assay type: in vivo; settings: oral gavage 0.3 mg/kg in tri-olein rich oil
Procedure, shortened: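 Dogs received the test compound as a single oral gavage dose of 0.3 mg/kg in tri-olein rich oil. Blood concentrations were followed over time to give concentration–time profiles.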

COX-1 = target: T2, COX-1 (Ovis aries, UniProt P05979); assay: COX-1 fluorescent inhibitor screening assay kit; assay type: biochemical; settings: at 10 μM
T2 sequence (P05979 25-600): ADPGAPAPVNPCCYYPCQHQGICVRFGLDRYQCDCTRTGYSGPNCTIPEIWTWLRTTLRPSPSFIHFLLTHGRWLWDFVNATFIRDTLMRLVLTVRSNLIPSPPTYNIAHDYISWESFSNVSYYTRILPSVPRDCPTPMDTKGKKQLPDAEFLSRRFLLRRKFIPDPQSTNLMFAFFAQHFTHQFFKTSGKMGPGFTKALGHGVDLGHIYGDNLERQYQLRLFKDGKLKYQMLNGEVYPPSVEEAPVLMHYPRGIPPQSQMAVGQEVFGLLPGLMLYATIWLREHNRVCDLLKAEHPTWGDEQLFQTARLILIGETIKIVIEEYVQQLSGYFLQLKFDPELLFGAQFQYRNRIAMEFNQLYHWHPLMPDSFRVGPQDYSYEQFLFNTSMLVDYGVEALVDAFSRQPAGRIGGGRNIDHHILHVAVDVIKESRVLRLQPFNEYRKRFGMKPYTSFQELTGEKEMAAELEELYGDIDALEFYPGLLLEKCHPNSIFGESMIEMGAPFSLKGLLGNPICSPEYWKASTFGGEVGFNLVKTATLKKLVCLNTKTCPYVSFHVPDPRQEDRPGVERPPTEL

COX-2 = target: T3, COX-2 (Homo sapiens, UniProt P35354); assay: COX-2 fluorescent inhibitor screening assay kit; assay type: biochemical; settings: at 10 μM
T3 sequence (P35354 18-604): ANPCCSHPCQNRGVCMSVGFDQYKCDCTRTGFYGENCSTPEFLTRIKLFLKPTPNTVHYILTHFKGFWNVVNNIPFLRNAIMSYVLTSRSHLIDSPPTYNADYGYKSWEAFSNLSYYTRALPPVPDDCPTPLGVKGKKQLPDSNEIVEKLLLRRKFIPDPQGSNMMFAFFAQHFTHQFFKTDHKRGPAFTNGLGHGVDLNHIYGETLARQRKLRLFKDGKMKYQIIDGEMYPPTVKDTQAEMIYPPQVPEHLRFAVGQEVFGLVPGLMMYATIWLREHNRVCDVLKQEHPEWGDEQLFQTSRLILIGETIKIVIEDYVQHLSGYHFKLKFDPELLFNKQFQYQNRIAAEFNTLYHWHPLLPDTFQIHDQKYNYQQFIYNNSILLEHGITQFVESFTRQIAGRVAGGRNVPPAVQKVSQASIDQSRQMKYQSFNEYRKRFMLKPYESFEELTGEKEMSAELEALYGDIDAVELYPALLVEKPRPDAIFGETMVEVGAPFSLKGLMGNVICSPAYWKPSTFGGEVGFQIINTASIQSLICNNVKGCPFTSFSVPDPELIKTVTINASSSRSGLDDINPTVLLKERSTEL

Solubility in water = assay type: physicochemical
Chemical stability = assay type: physicochemical; settings: 40 mM NaOH; 22 °C
Procedure, shortened: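 The test compound was incubated in alkaline solution (40 mM NaOH) at 22 °C. Hydrolysis was followed over time as conversion to the corresponding phenol.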

human sEH [5] = target: T1, human sEH; settings: statement in words; cited from earlier work

COC(=O)c1ccc(NC(=O)NC23CC4CC(CC(C4)C2)C3)cc1O [Compound 28]
IC50 (human sEH [1]): ~3 nM
Parent compound remaining after the reaction [2]: ≥ 90%
Level of the corresponding acid metabolite [2]: below the limit of detection
Concentration in buffer [3]: <0.3 µM
Concentration in octanol [3]: 3886 µM
Blood concentration [4]: higher than that of the classical sEH inhibitor AUDA
Inhibition of COX-1 (COX-1): not able to show any inhibition
Inhibition of COX-2 (COX-2): not able to show any inhibition

O=C(Nc1ccccc1O)NC12CC3CC(CC(C3)C1)C2 [Compound 2]
Fold reduction of inhibitory potency against human sEH (human sEH [1]; ortho hydroxy vs non-functionalized compound 1 / meta, para isomers): roughly 10 fold

O=C(Nc1cccc(C(=O)N2CCC(N3CCOCC3)CC2)c1)NC12CC3CC(CC(C3)C1)C2 [Compound 17]
solubility (Solubility in water; sodium phosphate buffer, pH 7.4): 10000 µg/mL (≈ 21.4 mM)
Concentration in octanol [3]: 2720 µM

COC(=O)c1ccc(NC(=O)NC23CC4CC(CC(C4)C2)C3)cc1 [Compound 13]
Parent compound remaining after the reaction [2]: ≥ 90%
Level of the corresponding acid metabolite [2]: below the limit of detection
Concentration in buffer [3]: <0.3 µM
Concentration in octanol [3]: 2445 µM

O=C(Nc1ccc(C(=O)O)cc1)NC12CC3CC(CC(C3)C1)C2 [Compound 15]
Fold less active towards sEH (human sEH [1]; vs un-substituted phenyl 1 or the corresponding ester 13): 83 fold

COC(=O)c1cc(NC(=O)NC23CC4CC(CC(C4)C2)C3)ccc1O [Compound 26]
Fold increase in metabolic stability ([2]; human liver S9, compared to 12): 10 fold

O=C(Nc1ccc(C(=O)O)c(O)c1)NC12CC3CC(CC(C3)C1)C2 [Compound 27]
Fold better inhibitory activity against sEH (human sEH [1]): 20 fold
Fold more soluble in water (Solubility in water; compared to 17 (so in the source)): 20 fold
Concentration in buffer [3]: 39 µM
Concentration in octanol [3]: 1641 µM
Blood concentration [4]: no 27 was detected

O=C(Nc1ccc(OC(=O)c2ccccc2)cc1)NC12CC3CC(CC(C3)C1)C2 [Compound 11]
Parent compound remaining after the reaction [2]: 30%
Time to complete conversion to the corresponding phenol 4 (Chemical stability): less than 15 min

O=C(Nc1ccc(O)c(C(=O)O)c1)NC12CC3CC(CC(C3)C1)C2 [Compound 25]
Fold better inhibitory activity against sEH (human sEH [1]): 3 fold

O=C(NC12CC3CC(CC(C3)C1)C2)NC12CC3CC(CC(C3)C1)C2 [N,N′-bisadamantyl urea]
Inhibition towards sEH (human sEH [5]): strong inhibition

CC(=O)Oc1ccc(NC(=O)NC23CC4CC(CC(C4)C2)C3)cc1 [Compound 10]
Hydrolysis to the corresponding phenol 4 ([2]; human hepatic S9, in an hour): hydrolyzed completely
Time to complete conversion to the corresponding phenol 4 (Chemical stability): less than 15 min
